Test results published in ChEMBL document CHEMBL4689842, “EUbOPEN Chemogenomics Library wave 1” (2021).
Values joined by “and” are separate entries in the source; they are usually repeats but may differ in a detail not shown here. Equal entries are not always repeated.

Experiments:
Format in all cases: toxicity, cell-based
Fibroblast [1] = assay: Incucyte cell viability with human fibroblast; conditions: 10 µM, compound concentration 10 uM; further: filed as whole numbers so only -1 and 0 and 1 occur
Fibroblast [2] = assay: Multiplex assay against human fibroblast; conditions: 1 µM, compound concentration 1 uM
Method in brief: (§1)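 On a CQ1 microscope at 37°C and 5% CO2, live cells were imaged after compound addition. They had been stained at seeding with Hoechst33342, BioTracker Green Microtubule Cytoskeleton Dye, MitoTracker Red and Annexin V Alexa Fluor 680. CellPathfinder machine-learning gating assigned cells to Hoechst high-intensity objects or normal cells, normal cells to healthy, pyknosed or fragmented nuclei, and pyknosed cells to mitotic or apoptotic. Tubulin, mitochondrial-mass and membrane-permeability phenotypes are per cents of healthy-nucleus cells.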

HEK-293T = assay: Incucyte cell viability with HEK293T; conditions: human, 10 µM, compound concentration 10 uM; further: filed as whole numbers so only -1 and 0 and 1 occur
U2OS [3] = assay: Incucyte cell viability with U2OS; conditions: human, 10 µM, compound concentration 10 uM; further: filed as whole numbers so only -1 and 0 and 1 occur
U2OS [4] = assay: Multiplex assay against U2OS; conditions: human, 1 µM, compound concentration 1 uM; method in brief: as §1
[5] = 6 h, replicate number 1, timepoint 6 hours
[6] = 12 h, replicate number 1, timepoint 12 hours
[7] = 18 h, replicate number 1, timepoint 18 hours
[8] = 24 h, replicate number 1, timepoint 24 hours

CS(=O)(=O)N1CCN(Cc2cc3nc(-c4cccc5[nH]ncc45)nc(N4CCOCC4)c3s2)CC1 [PICTILISIB]
Growth Rate (Fibroblast [1]; 0 h, replicate number 2, timepoint 0 hours): 1
Growth Rate (Fibroblast [1]; [5]): 0
Growth Rate (Fibroblast [1]; [6]): 0
Growth Rate (Fibroblast [1]; [7]): 0
Growth Rate (Fibroblast [1]; [8]): 0
Population Apoptotic (%) (Fibroblast [2]; 12 h, replicate 1): 64% and 41%
Population Fragmented Nuclei (%) (Fibroblast [2]; 12 h, replicate 1): 35% and 14%
Population Healthy Nuclei (%) (Fibroblast [2]; 12 h, replicate 1): 45% and 47%
Population Membrane Permeable-Phenotype (%) (Fibroblast [2]; 12 h, replicate 1): 5% and 11%
Population Mitochondria Different-Phenotype (%) (Fibroblast [2]; 12 h, replicate 1): 11% and 25%
Population Mitotic Cells (%) (Fibroblast [2]; 12 h, replicate 1): 35% and 58%
Population Normal (%) (Fibroblast [2]; 12 h, replicate 1): 83% and 50%
Population Pyknosed Nuclei (%) (Fibroblast [2]; 12 h, replicate 1): 18% and 37%
Total Cell Count (Fibroblast [2]; 12 h, replicate 1): 234 and 214
Population Apoptotic (%) (Fibroblast [2]; 12 h, replicate 2): 80% and 35%
Population Fragmented Nuclei (%) (Fibroblast [2]; 12 h, replicate 2): 72% and 48%
Population Healthy Nuclei (%) (Fibroblast [2]; 12 h, replicate 2): 18% and 22%
Population Hoechst High Intensity Objects (%) (Fibroblast [2]; 12 h, replicate 2): 38% and 35%
Population Membrane Permeable-Phenotype (%) (Fibroblast [2]; 12 h, replicate 2): 18% and 9%
Population Normal (%) (Fibroblast [2]; 12 h, replicate 2): 61% and 64%
Total Cell Count (Fibroblast [2]; 12 h, replicate 2): 94 and 76
Population Apoptotic (%) (Fibroblast [2]; 24 h, replicate 1): 65% and 68%
Population Fragmented Nuclei (%) (Fibroblast [2]; 24 h, replicate 1): 38% and 24%
Population Healthy Nuclei (%) (Fibroblast [2]; 24 h, replicate 1): 49% and 38%
Population Hoechst High Intensity Objects (%) (Fibroblast [2]; 24 h, replicate 1): 21% and 44%
Population Membrane Permeable-Phenotype (%) (Fibroblast [2]; 24 h, replicate 1): 4% and 2%
Population Mitotic Cells (%) (Fibroblast [2]; 24 h, replicate 1): 34% and 31%
Population Normal (%) (Fibroblast [2]; 24 h, replicate 1): 78% and 55%
Total Cell Count (Fibroblast [2]; 24 h, replicate 1): 258 and 181
Population Apoptotic (%) (Fibroblast [2]; 24 h, replicate 2): 80% and 73%
Population Fragmented Nuclei (%) (Fibroblast [2]; 24 h, replicate 2): 63% and 56%
Population Healthy Nuclei (%) (Fibroblast [2]; 24 h, replicate 2): 25% and 9%
Population Hoechst High Intensity Objects (%) (Fibroblast [2]; 24 h, replicate 2): 36% and 43%
Population Mitotic Cells (%) (Fibroblast [2]; 24 h, replicate 2): 20% and 26%
Population Normal (%) (Fibroblast [2]; 24 h, replicate 2): 63% and 56%
Population Tubulin-Different-Phenotype (%) (Fibroblast [2]; 24 h, replicate 2): 27% and 50%
Total Cell Count (Fibroblast [2]; 24 h, replicate 2): 69 and 78
Growth Rate (HEK-293T; [5]): 0
Growth Rate (HEK-293T; [6]): 0
Growth Rate (HEK-293T; [7]): 0
Growth Rate (HEK-293T; [8]): 0
Growth Rate (U2OS [3]; 0 h, replicate number 1, timepoint 0 hours): 0
Growth Rate (U2OS [3]; [5]): 0
Growth Rate (U2OS [3]; [6]): 0
Growth Rate (U2OS [3]; [7]): 0
Growth Rate (U2OS [3]; [8]): 0
Population Apoptotic (%) (U2OS [4]; 12 h, replicate 1): 69% and 53%
Population Fragmented Nuclei (%) (U2OS [4]; 12 h, replicate 1): 22% and 12%
Population Healthy Nuclei (%) (U2OS [4]; 12 h, replicate 1): 35% and 77%
Population Hoechst High Intensity Objects (%) (U2OS [4]; 12 h, replicate 1): 4%
Population Membrane Permeable-Phenotype (%) (U2OS [4]; 12 h, replicate 1): 47% and 40%
Population Mitotic Cells (%) (U2OS [4]; 12 h, replicate 1): 30% and 46%
Population Normal (%) (U2OS [4]; 12 h, replicate 1): 95% and 96%
Population Tubulin-Different-Phenotype (%) (U2OS [4]; 12 h, replicate 1): 100% and 49%
Total Cell Count (U2OS [4]; 12 h, replicate 1): 150 and 194
Population Apoptotic (%) (U2OS [4]; 12 h, replicate 2): 74% and 45%
Population Fragmented Nuclei (%) (U2OS [4]; 12 h, replicate 2): 13%
Population Healthy Nuclei (%) (U2OS [4]; 12 h, replicate 2): 26% and 78%
Population Hoechst High Intensity Objects (%) (U2OS [4]; 12 h, replicate 2): 24% and 14%
Population Membrane Permeable-Phenotype (%) (U2OS [4]; 12 h, replicate 2): 55% and 27%
Population Mitotic Cells (%) (U2OS [4]; 12 h, replicate 2): 25% and 54%
Population Normal (%) (U2OS [4]; 12 h, replicate 2): 75% and 86%
Total Cell Count (U2OS [4]; 12 h, replicate 2): 91
Population Apoptotic (%) (U2OS [4]; 24 h, replicate 1): 91% and 73%
Population Fragmented Nuclei (%) (U2OS [4]; 24 h, replicate 1): 16% and 11%
Population Membrane Permeable-Phenotype (%) (U2OS [4]; 24 h, replicate 1): 84% and 29%
Population Normal (%) (U2OS [4]; 24 h, replicate 1): 77% and 97%
Total Cell Count (U2OS [4]; 24 h, replicate 1): 190 and 175
Population Apoptotic (%) (U2OS [4]; 24 h, replicate 2): 94% and 86%
Population Fragmented Nuclei (%) (U2OS [4]; 24 h, replicate 2): 21% and 13%
Population Healthy Nuclei (%) (U2OS [4]; 24 h, replicate 2): 28% and 75%
Population Hoechst High Intensity Objects (%) (U2OS [4]; 24 h, replicate 2): 23% and 10%
Population Mitotic Cells (%) (U2OS [4]; 24 h, replicate 2): 5% and 13%
Population Normal (%) (U2OS [4]; 24 h, replicate 2): 76% and 89%
Total Cell Count (U2OS [4]; 24 h, replicate 2): 159 and 98
